Measurements reported in ChEMBL document CHEMBL4831540, “Discovery of Aficamten (CK-274), a Next-Generation Cardiac Myosin Inhibitor for the Treatment of Hypertrophic Cardiomyopathy” (J Med Chem, 2021).

Columns and labels:
[1] = Half life in cynomolgus monkey at 1 mg/kg, iv; assay type: ADME, organism-based, Macaca fascicularis; settings: in vivo
Method in brief: (§1)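 Multi-species PK study in male animals, n = 3 per group (dog IV arm n = 2). Iv and oral dosing with plasma concentration–time profiles yielding Cmax, tmax, AUC0–t, CL, Vss, t1/2 and F.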

[2] = Half life in Beagle dog at 1 mg/kg, iv; assay type: ADME, organism-based, Canis lupus familiaris; settings: in vivo; method in brief: as §1

half-life [1]: 8.1 h | half-life [2]: 33.8 h
Structure (SMILES): CCc1nc(-c2ccc3c(c2)CC[C@H]3NC(=O)c2cnn(C)c2)no1 [AFICAMTEN]
